Each block holds one compound with its values, some of them ahead of it. Calls of active or inactive are those of the source. The calls are words filed in the database; no cut-off is given here.
Assays:
Homo sapiens = organism: Homo sapiens; assay: Inhibition of S100A11-AN2 interaction (unknown origin) by HTRF analysis
In short: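 TR-FRET peptide-displacement assays run in parallel: S100A4 with MPN (NMII-mimicking) peptide, and S100A11 with AnII-mimicking peptide, both with 1 mM calcium. Duplicate dose-response in two independent experiments; top concentration 100 μM or 48.75 μM depending on series. IC50 fitted from percentage inhibition against solvent controls.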

[1] = Inhibition of S100A4-NMII interaction (unknown origin) by HTRF analysis; design: species or system Homo sapiens
In short: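 TR-FRET peptide-displacement assays run in parallel: S100A4 with MPN (NMII-mimicking) peptide, and S100A11 with AnII-mimicking peptide, both with 1 mM calcium. IC50 fitted from percentage inhibition against solvent controls.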

Protein S100-A4 = Protein S100-A4 (Homo sapiens, UniProt P26447); assay: Inhibition of S100A4 (unknown origin) in presence of GSH by HTRF analysis
Sequence of Protein S100-A4 (P26447 whole entry, the tested form may be a part): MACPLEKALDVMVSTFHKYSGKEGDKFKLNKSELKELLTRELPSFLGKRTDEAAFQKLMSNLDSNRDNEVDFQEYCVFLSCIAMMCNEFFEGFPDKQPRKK

HEK293 [2] = assay: Inhibition of C-terminal halo-tagged S100A4 C81S mutant-nanoluc-fused NMII interaction (unknown origin) expressed in HEK293 cells using nano-glo as substrate incubated for 24 hrs by Nano-bret assay relative to control; format: cell-based; details: Homo sapiens, dose or concentration not given here
In short: (§1)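 S100A4 wild-type or C81S construct co-expressed with NMII fusion in HEK293 cells, run in parallel. Inhibitors given at a single 30 μM for 24 h with HaloTag 618 ligand in phenol-red-free 4% serum medium. NanoGlo substrate added. Background-corrected 618/460 nm BRET ratio compared with DMSO-treated cells.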

HEK293 [3] = assay: Inhibition of C-terminal halo-tagged S100A4 C81S mutant-nanoluc-fused NMII interaction (unknown origin) expressed in HEK293 cells using nano-glo as substrate incubated for 24 hrs by Nano-bret assay; format: cell-based; details: Homo sapiens; in short: as §1
HeLa = assay: Inhibition of cell migration in human HeLa cells assessed as reduction in wound healing at 8 uM incubated for 36 hrs by incucyte live-cell imager; format: functional, cell-based
In short: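 HeLa or A549 cells seeded in collagen-coated 96-well plates to near confluency. Monolayer scratched, then medium replaced with medium containing various inhibitor concentrations. Plates imaged every 2 h for 36 h in an Incucyte. Wound area measured with an image-analysis wound healing tool.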

HEK293 [4] = assay: Inhibition of wild type C-terminal halo-tagged S100A4-nanoluc-fused NMII interaction (unknown origin) expressed in HEK293 cells using nano-glo as substrate incubated for 24 hrs by Nano-bret assay; format: cell-based; details: Homo sapiens
[5] = Permeability of compound in MDCK-MDR1 cells; format: ADME, cell-based, Canis lupus familiaris; details: dog
In short: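 Permeability and P-gp efflux measured by transit across MDCK-MDR1 cell monolayers by an outside contract laboratory.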

[6] = Aqueous solubility of compound in PBS buffer at pH 7.4; format: physicochemical
In short: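 Aqueous solubility measured in PBS pH 7.4 by an outside contract laboratory.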

SMILES: CN1CCCC(NC(=O)[C@H]2C[C@H](c3ccccc3)CN2C(=O)CCl)C1=O (some centres not stated)
inhibition (Homo sapiens): inactive | IC50 [1]: < 1000 nM

SMILES: N#CCc1ccc(NC(=O)[C@H]2C[C@H](c3ccccc3)CN2C(=O)CCl)cc1
inhibition (Homo sapiens): inactive | IC50 [1]: < 1000 nM

SMILES: O=C(Nc1cccc(Cl)c1)[C@H]1C[C@H](c2ccccc2)CN1C(=O)CCl
IC50 (Protein S100-A4): 4620 nM | inhibition (HEK293 [2]): < 60% | inhibition (HEK293 [3]): Active | inhibition (HeLa): Active | inhibition (HEK293 [4]): Active | IC50 [1]: 2900 nM

SMILES: Cc1ccc(S(=O)(=O)/C=C/C#N)cc1
IC50 (Protein S100-A4): > 20000 nM

SMILES: O=C(NC1CCCc2ccccc21)[C@H]1C[C@H](c2ccccc2)CN1C(=O)CCl (some centres not stated)
inhibition (HEK293 [2]): < 60% | permeability [5]: Permeable | solubility [6]: soluble | inhibition (Homo sapiens): inactive | inhibition (HEK293 [3]): Active | inhibition (HeLa): Active | inhibition (HEK293 [4]): Active

Next, values leading:

inhibition (Homo sapiens): inactive | IC50 [1]: < 1000 nM
SMILES: O=C1Nc2ccccc2C1NC(=O)[C@H]1C[C@H](c2ccccc2)CN1C(=O)CCl (some centres not stated)

inhibition (Homo sapiens): inactive | IC50 [1]: < 1000 nM
SMILES: COc1cccc(N2CC(NC(=O)[C@H]3C[C@H](c4ccccc4)CN3C(=O)CCl)CC2=O)c1 (some centres not stated)
